Measured values from the M2OR odorant receptor database.

Key:
Settings in all cases: stereoisomer not certain
UniProt Q8VGZ2 = molecular target: T1, UniProt Q8VGZ2
T1 sequence (whole entry): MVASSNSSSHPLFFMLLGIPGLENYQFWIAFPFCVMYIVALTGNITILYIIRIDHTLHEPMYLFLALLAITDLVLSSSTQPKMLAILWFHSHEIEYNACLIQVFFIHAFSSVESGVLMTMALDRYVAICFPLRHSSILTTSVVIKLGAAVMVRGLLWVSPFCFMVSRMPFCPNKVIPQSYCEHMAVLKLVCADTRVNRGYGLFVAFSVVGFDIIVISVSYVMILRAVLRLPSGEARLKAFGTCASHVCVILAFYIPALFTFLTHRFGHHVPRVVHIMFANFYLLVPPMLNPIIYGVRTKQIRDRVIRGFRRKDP
Method in brief: (§1)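 Assay methods differ from source to source, frequently being transient luciferase assays in mammalian cell lines. For each receptor–molecule pair, the label responsive (active) applies when the original authors judged the measured signal statistically different from baseline, and non-responsive (inactive) applies otherwise.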

UniProt Q8VGZ7 = molecular target: T2, UniProt Q8VGZ7
T2 sequence (whole entry): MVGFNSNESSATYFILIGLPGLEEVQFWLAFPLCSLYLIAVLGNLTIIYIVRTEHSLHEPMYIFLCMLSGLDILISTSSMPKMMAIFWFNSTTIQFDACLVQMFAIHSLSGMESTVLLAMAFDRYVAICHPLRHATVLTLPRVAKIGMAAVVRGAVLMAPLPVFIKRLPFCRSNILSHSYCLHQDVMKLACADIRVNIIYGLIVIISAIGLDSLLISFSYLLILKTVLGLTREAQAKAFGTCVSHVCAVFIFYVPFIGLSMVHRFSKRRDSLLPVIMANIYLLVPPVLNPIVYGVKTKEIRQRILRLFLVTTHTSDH
Method in brief: as §1

UniProt Q8VH16 = molecular target: T3, UniProt Q8VH16
T3 sequence (whole entry): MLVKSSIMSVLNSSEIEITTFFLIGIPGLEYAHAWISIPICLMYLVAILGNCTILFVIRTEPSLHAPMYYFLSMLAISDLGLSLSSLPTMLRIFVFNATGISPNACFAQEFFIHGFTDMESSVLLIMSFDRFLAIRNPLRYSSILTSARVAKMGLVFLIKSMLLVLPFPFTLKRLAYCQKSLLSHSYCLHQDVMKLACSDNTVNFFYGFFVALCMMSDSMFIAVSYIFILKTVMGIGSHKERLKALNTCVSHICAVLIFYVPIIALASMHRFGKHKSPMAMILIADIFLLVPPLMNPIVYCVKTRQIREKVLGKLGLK
Method in brief: as §1

UniProt Q8VH20 = molecular target: T4, UniProt Q8VH20
T4 sequence (whole entry): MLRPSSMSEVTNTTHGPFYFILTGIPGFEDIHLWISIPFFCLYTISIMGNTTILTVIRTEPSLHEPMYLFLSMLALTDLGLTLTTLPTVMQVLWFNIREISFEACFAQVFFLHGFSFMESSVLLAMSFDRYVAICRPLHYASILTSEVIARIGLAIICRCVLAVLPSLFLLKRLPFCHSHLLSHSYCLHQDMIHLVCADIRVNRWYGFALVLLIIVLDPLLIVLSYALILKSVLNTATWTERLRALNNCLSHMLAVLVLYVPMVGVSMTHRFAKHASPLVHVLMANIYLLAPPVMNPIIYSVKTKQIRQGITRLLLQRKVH
Method in brief: as §1

UniProt Q8VH21 = molecular target: T5, UniProt Q8VH21
T5 sequence (whole entry): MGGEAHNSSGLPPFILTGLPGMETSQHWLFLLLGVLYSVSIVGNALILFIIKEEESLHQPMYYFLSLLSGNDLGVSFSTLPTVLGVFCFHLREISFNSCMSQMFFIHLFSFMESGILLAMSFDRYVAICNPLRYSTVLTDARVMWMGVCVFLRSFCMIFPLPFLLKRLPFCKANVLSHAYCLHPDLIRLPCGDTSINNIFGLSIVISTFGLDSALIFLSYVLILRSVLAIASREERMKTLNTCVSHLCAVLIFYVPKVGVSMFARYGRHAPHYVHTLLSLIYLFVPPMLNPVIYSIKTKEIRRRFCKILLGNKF
Method in brief: as §1

UniProt Q924H8 = molecular target: T6, UniProt Q924H8
T6 sequence (whole entry): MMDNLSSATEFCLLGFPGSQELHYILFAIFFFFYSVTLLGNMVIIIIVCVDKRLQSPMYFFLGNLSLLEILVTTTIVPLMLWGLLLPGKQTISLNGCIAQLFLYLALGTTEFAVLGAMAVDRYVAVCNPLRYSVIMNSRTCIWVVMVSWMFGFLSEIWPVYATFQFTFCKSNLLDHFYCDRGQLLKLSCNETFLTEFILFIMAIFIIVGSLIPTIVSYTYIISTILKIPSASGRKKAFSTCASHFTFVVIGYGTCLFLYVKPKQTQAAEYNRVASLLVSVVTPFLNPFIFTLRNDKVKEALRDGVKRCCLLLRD
Method in brief: as §1

UniProt Q8VGX8 = molecular target: T7, UniProt Q8VGX8
T7 sequence (whole entry): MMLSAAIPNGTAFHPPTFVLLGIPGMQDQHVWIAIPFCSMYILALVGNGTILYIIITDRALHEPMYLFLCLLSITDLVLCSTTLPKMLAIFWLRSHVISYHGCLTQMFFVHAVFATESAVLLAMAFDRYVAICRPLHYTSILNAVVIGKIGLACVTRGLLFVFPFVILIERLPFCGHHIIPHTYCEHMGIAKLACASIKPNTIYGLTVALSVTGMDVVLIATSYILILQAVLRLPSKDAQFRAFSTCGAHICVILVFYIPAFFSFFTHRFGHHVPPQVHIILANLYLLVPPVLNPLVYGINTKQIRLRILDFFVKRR
Method in brief: as §1

UniProt Q8VGY6 = molecular target: T8, UniProt Q8VGY6
T8 sequence (whole entry): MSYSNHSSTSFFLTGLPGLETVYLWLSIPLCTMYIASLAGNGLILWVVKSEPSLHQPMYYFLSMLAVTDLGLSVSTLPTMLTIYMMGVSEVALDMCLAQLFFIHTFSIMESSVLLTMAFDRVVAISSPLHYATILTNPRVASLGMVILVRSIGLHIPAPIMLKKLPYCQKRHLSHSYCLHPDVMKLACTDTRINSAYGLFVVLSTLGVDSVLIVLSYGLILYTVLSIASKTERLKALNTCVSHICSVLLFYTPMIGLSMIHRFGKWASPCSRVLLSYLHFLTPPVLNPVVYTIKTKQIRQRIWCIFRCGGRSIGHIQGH
Method in brief: as §1

UniProt Q8VH10 = molecular target: T9, UniProt Q8VH10
T9 sequence (whole entry): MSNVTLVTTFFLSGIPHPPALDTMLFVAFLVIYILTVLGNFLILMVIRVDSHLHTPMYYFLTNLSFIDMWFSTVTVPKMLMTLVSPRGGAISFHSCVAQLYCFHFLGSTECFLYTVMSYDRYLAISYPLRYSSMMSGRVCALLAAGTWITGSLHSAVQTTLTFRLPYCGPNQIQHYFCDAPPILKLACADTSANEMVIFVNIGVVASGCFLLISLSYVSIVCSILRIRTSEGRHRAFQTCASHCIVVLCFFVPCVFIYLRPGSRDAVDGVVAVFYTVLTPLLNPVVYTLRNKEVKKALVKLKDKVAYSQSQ
Method in brief: as §1

UniProt Q9EPN9 = molecular target: T10, UniProt Q9EPN9
T10 sequence (whole entry): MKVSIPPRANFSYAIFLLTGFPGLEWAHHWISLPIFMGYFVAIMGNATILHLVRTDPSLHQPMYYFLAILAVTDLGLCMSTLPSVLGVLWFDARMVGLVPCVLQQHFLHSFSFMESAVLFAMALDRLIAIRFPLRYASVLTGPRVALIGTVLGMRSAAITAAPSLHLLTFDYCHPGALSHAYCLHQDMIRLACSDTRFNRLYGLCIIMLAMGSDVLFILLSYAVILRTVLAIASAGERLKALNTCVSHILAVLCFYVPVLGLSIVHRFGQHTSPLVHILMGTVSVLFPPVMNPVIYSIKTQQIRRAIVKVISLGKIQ
Method in brief: as §1

UniProt Q9R0K2 = molecular target: UniProt Q9R0K2
Sequence of UniProt Q9R0K2 (Q9R0K2 as listed by the source): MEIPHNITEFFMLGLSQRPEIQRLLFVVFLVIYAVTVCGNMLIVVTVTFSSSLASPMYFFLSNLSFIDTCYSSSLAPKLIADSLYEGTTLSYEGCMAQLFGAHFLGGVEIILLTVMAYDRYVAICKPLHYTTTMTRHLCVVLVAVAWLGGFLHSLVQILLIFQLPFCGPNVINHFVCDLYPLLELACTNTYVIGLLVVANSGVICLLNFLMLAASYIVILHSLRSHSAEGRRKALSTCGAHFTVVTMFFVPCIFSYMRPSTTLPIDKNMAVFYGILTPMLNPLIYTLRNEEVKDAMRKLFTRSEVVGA
Method in brief: as §1

UniProt Q9WU86 = molecular target: T11, UniProt Q9WU86
T11 sequence (whole entry): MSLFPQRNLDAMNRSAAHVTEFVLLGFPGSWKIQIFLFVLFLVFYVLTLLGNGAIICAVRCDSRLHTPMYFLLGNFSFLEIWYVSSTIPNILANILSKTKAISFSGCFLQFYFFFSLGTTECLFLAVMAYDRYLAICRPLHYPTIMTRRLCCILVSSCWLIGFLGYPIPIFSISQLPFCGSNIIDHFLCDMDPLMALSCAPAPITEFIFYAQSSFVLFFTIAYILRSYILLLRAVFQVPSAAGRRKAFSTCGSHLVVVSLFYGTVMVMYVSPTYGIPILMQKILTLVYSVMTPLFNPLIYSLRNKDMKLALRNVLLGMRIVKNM
Method in brief: as §1

UniProt Q8VH18 = molecular target: T12, UniProt Q8VH18
T12 sequence (whole entry): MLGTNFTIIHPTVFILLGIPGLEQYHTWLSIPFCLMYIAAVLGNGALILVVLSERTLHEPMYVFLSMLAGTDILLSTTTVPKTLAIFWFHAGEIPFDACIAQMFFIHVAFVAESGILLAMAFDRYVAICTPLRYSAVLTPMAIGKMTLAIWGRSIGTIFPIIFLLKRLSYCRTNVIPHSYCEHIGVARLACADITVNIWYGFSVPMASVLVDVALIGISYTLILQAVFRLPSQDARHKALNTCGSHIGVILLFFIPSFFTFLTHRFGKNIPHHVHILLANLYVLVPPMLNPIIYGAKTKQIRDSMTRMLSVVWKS
Method in brief: as §1

UniProt Q924X8 = molecular target: T13, UniProt Q924X8
T13 sequence (whole entry): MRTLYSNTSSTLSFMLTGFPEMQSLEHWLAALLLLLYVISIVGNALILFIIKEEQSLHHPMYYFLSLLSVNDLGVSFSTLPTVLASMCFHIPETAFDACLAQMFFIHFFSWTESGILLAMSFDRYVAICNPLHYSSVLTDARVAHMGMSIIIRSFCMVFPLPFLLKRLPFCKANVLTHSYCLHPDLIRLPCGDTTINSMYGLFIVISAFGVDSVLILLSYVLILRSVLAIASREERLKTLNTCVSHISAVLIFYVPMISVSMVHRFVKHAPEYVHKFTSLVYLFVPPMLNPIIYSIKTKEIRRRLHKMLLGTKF
Method in brief: as §1

UniProt Q99NH4 = molecular target: T14, UniProt Q99NH4
T14 sequence (whole entry): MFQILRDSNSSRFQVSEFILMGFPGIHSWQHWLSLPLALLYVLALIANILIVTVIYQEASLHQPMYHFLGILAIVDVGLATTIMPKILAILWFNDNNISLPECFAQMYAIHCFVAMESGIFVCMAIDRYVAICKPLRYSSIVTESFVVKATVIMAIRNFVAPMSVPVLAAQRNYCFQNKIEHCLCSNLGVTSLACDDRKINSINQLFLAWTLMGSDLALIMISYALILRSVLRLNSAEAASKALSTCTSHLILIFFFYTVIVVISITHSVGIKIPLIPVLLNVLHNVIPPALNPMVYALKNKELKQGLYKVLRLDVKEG
Method in brief: as §1

UniProt Q9WU94 = molecular target: T15, UniProt Q9WU94
T15 sequence (whole entry): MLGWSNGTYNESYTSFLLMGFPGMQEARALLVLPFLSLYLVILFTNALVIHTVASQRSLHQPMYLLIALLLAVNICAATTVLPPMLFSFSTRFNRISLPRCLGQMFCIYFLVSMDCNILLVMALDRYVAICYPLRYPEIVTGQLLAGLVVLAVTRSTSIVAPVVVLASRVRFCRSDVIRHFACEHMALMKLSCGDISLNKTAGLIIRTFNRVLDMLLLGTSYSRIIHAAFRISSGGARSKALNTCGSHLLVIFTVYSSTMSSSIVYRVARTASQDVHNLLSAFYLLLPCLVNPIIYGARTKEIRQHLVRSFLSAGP
Method in brief: as §1

UniProt Q9WVD7 = molecular target: T16, UniProt Q9WVD7
T16 sequence (whole entry): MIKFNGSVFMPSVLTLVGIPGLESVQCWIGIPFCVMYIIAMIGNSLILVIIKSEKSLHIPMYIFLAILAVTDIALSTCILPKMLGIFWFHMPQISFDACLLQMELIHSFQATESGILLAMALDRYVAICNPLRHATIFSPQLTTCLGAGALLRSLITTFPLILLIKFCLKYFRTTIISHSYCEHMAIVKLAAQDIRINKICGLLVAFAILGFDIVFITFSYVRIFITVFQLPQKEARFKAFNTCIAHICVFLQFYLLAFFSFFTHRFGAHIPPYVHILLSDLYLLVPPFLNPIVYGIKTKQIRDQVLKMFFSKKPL
Method in brief: as §1

Structure (SMILES) | odorant receptor agonist call (UniProt Q8VGZ2) | odorant receptor agonist call (UniProt Q8VGZ7) | odorant receptor agonist call (UniProt Q8VH16) | odorant receptor agonist call (UniProt Q8VH20) | odorant receptor agonist call (UniProt Q8VH21) | odorant receptor agonist call (UniProt Q924H8) | odorant receptor agonist call (UniProt Q8VGX8) | odorant receptor agonist call (UniProt Q8VGY6) | odorant receptor agonist call (UniProt Q8VH10) | odorant receptor agonist call (UniProt Q9EPN9) | odorant receptor agonist call (UniProt Q9R0K2) | odorant receptor agonist call (UniProt Q9WU86) | odorant receptor agonist call (UniProt Q8VH18) | odorant receptor agonist call (UniProt Q924X8) | odorant receptor agonist call (UniProt Q99NH4) | odorant receptor agonist call (UniProt Q9WU94) | odorant receptor agonist call (UniProt Q9WVD7)
C=C(CC)CCCC(C)(C)O | inactive | inactive | inactive | inactive | inactive | inactive |  |  |  |  |  |  |  |  |  |  | 
CCCCOC(=O)C(C)OC(=O)CCC (stereo not drawn) | inactive | inactive |  | inactive |  |  | inactive | inactive | inactive | inactive | inactive | inactive |  |  |  |  | 
O=C([O-])CCCCCCC(=O)[O-].[H+].[H+] | inactive | inactive | inactive | inactive | inactive | inactive | inactive |  |  |  |  |  | inactive | active | inactive | inactive | inactive
CC(C)CS | inactive | inactive | inactive | inactive | inactive | inactive |  |  |  |  |  |  |  |  |  |  | 
CCCCCCC(C)=O | inactive | inactive | inactive | inactive | inactive | inactive | inactive | inactive | inactive | inactive | inactive | inactive |  |  |  |  | 
OCC=Cc1ccccc1 | inactive | inactive | inactive | inactive | inactive | inactive |  |  |  |  |  |  |  |  |  |  | 
O=C([O-])CCCCCCCC(=O)[O-].[H+].[H+] | inactive | inactive | inactive | inactive | inactive | inactive | inactive |  |  |  |  |  | inactive | active | inactive | active | inactive
